In the library only some 4% were active in any assay of this set; here they are far more common.
DAGLB inhibitor: DAGLB lipase inhibitors, primary screen, biochemical, fluorescence, HTS | hit rate 0.059% among 340,000 | HEK293T DAGLB membrane lysate, EnzChek fluorogenic substrate | Diacylglycerol lipase-beta (Homo sapiens), Q8NCG7 | AID 504411, 2011 | inhibition, % at 5.17 µM; in the data active = inhibition above about 34%;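 also: 0% = enzyme with vehicle and 100% = wells lacking enzyme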
Target sequence (Q8NCG7 whole entry, looked up): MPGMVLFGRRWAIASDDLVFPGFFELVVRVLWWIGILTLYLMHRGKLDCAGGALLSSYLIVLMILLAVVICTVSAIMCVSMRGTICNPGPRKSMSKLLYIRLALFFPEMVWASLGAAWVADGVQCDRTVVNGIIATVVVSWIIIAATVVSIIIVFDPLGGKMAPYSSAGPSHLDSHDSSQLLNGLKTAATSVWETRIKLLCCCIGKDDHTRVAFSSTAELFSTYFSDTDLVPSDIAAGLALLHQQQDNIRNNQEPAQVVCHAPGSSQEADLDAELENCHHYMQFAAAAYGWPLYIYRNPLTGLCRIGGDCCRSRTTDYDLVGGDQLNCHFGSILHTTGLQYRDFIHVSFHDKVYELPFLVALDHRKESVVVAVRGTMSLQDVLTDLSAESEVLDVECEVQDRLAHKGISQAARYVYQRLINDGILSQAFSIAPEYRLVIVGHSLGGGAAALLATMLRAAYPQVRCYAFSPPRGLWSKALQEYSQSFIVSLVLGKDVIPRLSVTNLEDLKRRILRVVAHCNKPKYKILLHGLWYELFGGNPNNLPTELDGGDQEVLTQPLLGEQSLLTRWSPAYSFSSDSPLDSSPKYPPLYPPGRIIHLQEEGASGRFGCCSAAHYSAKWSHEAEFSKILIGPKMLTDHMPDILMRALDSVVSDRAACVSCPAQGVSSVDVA
GPR7 antagonist: GPR7 receptor antagonists, primary screen, cell-based, fluorescence, single concentration; Neuropeptides B/W receptor type 1 (Homo sapiens), P48145; GPR7-expressing cells, fluorescence antagonist assay; inhibition, % at 4.4 µM; hit rate 1.1% among 290,000; in the data active = inhibition above about 16%, passing the limit was not always enough;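 also: cells stimulated with the agonist NPW; 0% = agonist with vehicle and 100% = vehicle without agonist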
TAAR1 antagonist: human TAAR1 antagonists, primary screen, Fluo-8 calcium fluorescence, CHO RD-HGA16 cells. Trace amine-associated receptor 1 (Homo sapiens), Q96RJ0. antagonist. inhibition, % at 3 µM. hit rate 1.5% among 360,000. AID 624466, 2012;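 active = inhibition above a per-plate cutoff, the mean inhibition of test compounds on that plate plus 3 SD, cut at about 49% in these data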;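 also: 0% = DMSO plus EC80 beta-PEA response and 100% = DMSO alone without agonist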
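Test system: RD-HGA16 CHO cells with stable hTAAR1 and Gα16 / Probe or stimulus: EC80 β-phenethylamine stimulus / Times: seeding 17-24 h prior, 75-min 37 °C, 30-min RT dye loading / Detection: Fluo-8 calcium-sensitive fluorescence / Read-out basis: % inhibition scaled between DMSO and EC80 PEA controls / Repeats: singlicate, one well per test compound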
MPTP inh: mitochondrial permeability transition pore inhibitors, primary screen, biochemical, isolated mouse mitochondria, absorbance; Ca2+ swelling absorbance, 30 min; inhibition, % at 10 µM; hit rate 1.4% among 360,000;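 active = inhibition of 50% or more, scaled per plate between neutral and stimulator controls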;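 also: 0% = DMSO wells given calcium and 100% = 1 mM EGTA wells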
TAAR1 agonist: human TAAR1 agonists, primary screen, Fluo-8 calcium fluorescence, CHO RD-HGA16 cells; vehicle wells 0%, saturating PEA agonist 100%; AID 624467, 2012; activation, % at 3 µM; hit rate 0.99% among 360,000; Trace amine-associated receptor 1 (Homo sapiens), Q96RJ0;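 active = activation above the mean activation of all test compounds in the run plus 3 SD, cut at about 38% in these data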
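System: CHO RD-HGA16 cells carrying human TAAR1 plus Gα16; Incubation: 17-24 h seeding, 75 min 37 °C dye, 30 min RT; Measured by: Fluo-8 fluorescence, 5 s baseline then 140 s kinetic read; Control set: DMSO and PEA EC100; Replication: single well for each compound.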
The depositor's hits bear a star; . = no result shown.

SMILES	DAGLB inhibitor	GPR7 antagonist	TAAR1 antagonist	MPTP inh	TAAR1 agonist
COC(=O)c1ccc(CC2(C)C(=O)Nc3ccc(-c4cccc(C(F)(F)F)c4)cc32)o1 (centres undefined)	.	.	9	2	0
CC(CC(=O)N1CCN(c2ccccc2)CC1)S(=O)(=O)c1ccc2c(c1)NC(=O)CO2 (centres undefined)	0	-1	53*	0	17
O=C(c1cc(-c2cccs2)nc2ccccc12)N1CCN(c2ccccc2O)CC1	-1	-3	58*	1	26
NC(=O)c1oc2ccccc2c1NC(=O)c1nc2ccccc2s1	-1	8	0	-3	8
O=C(NCCN1C(=O)S/C(=C/c2cccnc2)C1=O)c1cccs1	1	.	3	-2	1
O=C1[C@H](Cc2ccccc2)NCCCC[C@H](c2ccc(Cl)cc2)N1Cc1ccc(Cl)cc1	-21	.	6	-1	7
N#CCc1nc(CSc2nc3ccccc3s2)cs1	-2	16*	8	-1	-2
O=C(CNC(=O)c1ccccn1)N/N=C/c1ccccc1	0	1	4	0	40*
COc1ccc(-c2cc(C(=O)N3CCN(c4ccccn4)CC3)c3ccccc3n2)cc1	1	2	53*	-4	20
COc1ccc(CCNC(=O)C(=O)NCC2OCCN2S(=O)(=O)c2cc(F)ccc2F)cc1 (centres undefined)	2	-7	55*	-1	15
Cc1ccc(S(=O)(=O)N2[C@H](C(C)C)[C@H]3[C@H]4C(=O)N(c5ccccc5)C(=O)[C@H]4CC(=O)[C@H]3[C@@H]2c2ccccc2)cc1	.	.	-15	0	2
CCOc1ccc(NC(=O)c2ccc3c(c2)S(=O)(=O)N=C2CCCCCN23)cc1	-4	.	-37	1	8
Cc1ccc(NC(=O)C2(C)CCN2C(=O)c2ccccc2CCc2ccccc2)cc1C (centres undefined)	.	.	-17	0	-1
O=C1C=C(NCc2ccc(Cl)cc2Cl)C2(CCCCC2)O1	-1	21*	2	12	18
COc1ccc(CNC(=O)c2cn(Cc3ccc(S(=O)(=O)N(C)C)cc3)c(=O)s2)cc1	.	.	29	-1	8
C=CCNc1nc(-c2sc(NC(=O)C(C)(C)C)nc2C)c(-n2cc(-c3ccccc3)nn2)s1	.	.	61*	2	7
Cc1ccc2occ(/C=N/O)c(=O)c2c1	1	15	-15	1	4
CC1(C)C2CCC1(C)C(OCC[N+](C)(C)CC(=O)OC1CCCCC1)C2 (centres undefined)	1	20*	-3	4	13
COC(=O)c1cc2c(c3c4cc(F)ccc4n(C(=O)c4ccccc4)c13)C(=O)N(C1CCCCC1)C2	.	.	0	.	0
CCOC(=O)C1=C(COC(=O)/C=C/c2ccc(F)cc2)NC(=O)NC1C (centres undefined)	-3	.	55*	1	18
O=C(CSc1nnnn1-c1cccc2c1CCCC2)N1CCCCC1	-1	7	8	-1	45*
COC(=O)[C@]12C[C@H](CC(=O)N3CCN(C(=O)C4CC4)CC3)C(=O)N(Cc3ccc4c(c3)OCO4)C1=C[C@H](COCc1ccccc1)O[C@@H]2C	.	.	-11	.	0
COC(=O)[C@]12CCCCC=C1N(CCC1=CCCCC1)C(=O)[C@H](CC(=O)NCCCN1CCCC1=O)C2	.	.	-10	-2	4
COc1ccc(N2CCN(C(=O)COC(=O)c3oc4ccccc4c3C)CC2)cc1	-1	.	51*	-3	26
CS(=O)(=O)Nc1cccc(C2=NN(S(=O)(=O)c3ccc(F)cc3)C(c3cccs3)C2)c1 (centres undefined)	-2	19*	0	0	-1
SMILES	DAGLB inhibitor	GPR7 antagonist	TAAR1 antagonist	MPTP inh	TAAR1 agonist
O=C(N/N=C/c1ccc(F)cc1)c1cccc(NC(=O)c2ccccc2Cl)c1	1	-4	54*	2	22
Cc1cc(/C=C2\NC(=S)N(C)C2=O)ccc1N1CCCC1	-105	-8	83*	9	142*
CC(=O)c1cccc(NC(=O)Nc2cccs2)c1	2	-6	28	5	42*
COc1ccccc1CNc1nc(NCc2ccc(NC(C)=O)cc2)c2sccc2n1	.	.	13	-1	5
C[C@@H]1CN(c2ccc(N3CCNC[C@H]3C)cc2C#N)CCN1Cc1ccccc1	.	.	-12	.	14
O=C1c2cccc3cccc(c23)C(=O)N1c1ccc(O)cc1	-1	-10	-11	0	2
COc1ccc(S(=O)(=O)N2CCCCCC2)cc1C(=O)N(C)CCOc1ccccc1	-2	.	34	0	4
COc1cc(C(=O)Oc2cccc(Nc3ncnc4ccccc34)c2)cc(OC)c1OC	-2	-11	82*	0	13
NNc1ccc([N+](=O)[O-])c2[nH][nH]c(=O)c12	5	.	-14	6	5
NS(=O)(=O)c1ccc(CCNc2cc(=O)n(Cc3ccc(F)cc3)c(=O)[nH]2)cc1	2	-4	17	-2	2
CCN=C1NC(c2ccc(F)cc2)C(C(=O)OC)=C(C)N1Cc1ccccc1C(F)(F)F (centres undefined)	.	.	-9	.	14
S=C(c1cn(CCOc2ccccc2)c2ccccc12)N1CCCC1	-1	14	9	1	12
COc1ccc(-c2nc3c(C)cc(Br)cn3c2Cc2cccc(F)c2)cc1OC	.	.	-33	1	-2
COC(=O)c1c(-c2ccc(C)cc2)csc1NC(=O)Cc1ccc(OC)c(OC)c1	-1	-1	55*	6	4
CCN(CC(=O)Nc1ccc2c(c1)OCCO2)C(=O)c1cc(=O)[nH]c2ccccc12	2	.	-11	0	6
CC(NCc1ccccc1Cl)C(=O)Nc1ccc(C#N)cc1 (centres undefined)	-2	18*	-10	-2	0
COC(=O)c1c(-c2ccc(OC)cc2)c2c(c3c4cc(F)ccc4n(S(=O)(=O)c4ccc(C)cc4)c13)C(=O)N(C)C2	.	.	-13	.	-1
Cc1cccc(N2C(=O)c3cccc4c(N)ccc(c34)C2=O)c1	-193	11	45	0	101*
Cc1cccc(C)c1-n1c(C)cc(/C=N\Nc2ccc([N+](=O)[O-])cn2)c1C	17	-7	51*	4	15
CS(=O)(=O)N1CCN(C(=O)c2cc(-c3ccncc3)nc3ccc(Cl)cc23)CC1	-2	-6	35	-5	23
COc1ccc2nc(C)cc(SCC(=O)NNC(=O)COc3ccc(C)cc3)c2c1	2	-5	-4	3	5

High-throughput results as filed in PubChem BioAssay.
